According to ChEMBL document CHEMBL1125677, “New derivatives of kanamycin B obtained by combined modifications in positions 1 and 6". Synthesis, microbiological properties, and in vitro and computer-aided toxicological evaluation” (J Med Chem, 1991):
Values after ≈ are worked out from the molar mass of the structure shown.

What was measured:
Escherichia coli [1] = assay: Minimum inhibitory concentration was measured against Escherichia coli 71120101 producing AAD-(4')) modifying enzyme; format: functional
Method in brief: (§1)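 MICs were determined by agar dilution and by microtiter (broth) dilution in Mueller-Hinton medium against strains producing defined aminoglycoside-modifying enzymes. Values are reported in mg/L.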

Escherichia coli [2] = assay: Minimum inhibitory concentration was measured against Escherichia coli 00000589 producing APH-(3'') modifying enzyme; format: functional; method in brief: as §1
Providencia stuartii [3] = assay: Minimum inhibitory concentration was measured against Providencia stuartii 72052305 producing AAC-(2'') modifying enzyme; format: functional
Method in brief: (§2)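 Agar dilution and microtiter broth dilution, with incubation in Mueller-Hinton medium; MIC expressed in mg/L.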

Klebsiella pneumoniae [4] = assay: Minimum inhibitory concentration was measured against Klebsiella pneumoniae 00GT3020 producing AAD-(2'')-modifying enzyme; format: functional; method in brief: as §1
Serratia marcescens [5] = assay: Minimum inhibitory concentration was measured against Serratia marcescens ATCC 8100; format: functional; method in brief: as §2
Enterobacter cloacae = assay: Minimum inhibitory concentration was measured against Enterobacter cloacae ATCC 23355; format: functional; method in brief: as §2
Escherichia coli [6] = assay: Minimum inhibitory concentration was measured against Escherichia coli ATCC 25992.; format: functional; method in brief: as §2
Klebsiella pneumoniae [7] = assay: Minimum inhibitory concentration was measured against Klebsiella pneumoniae 760070702 producing AAC-(3)-I modifying enzyme; format: functional; method in brief: as §2
Klebsiella pneumoniae [8] = assay: Minimum inhibitory concentration was measured against Klebsiella pneumoniae 75012101 producing AAD-(2'')-modifying enzyme; format: functional; method in brief: as §2
Pseudomonas aeruginosa = assay: Minimum inhibitory concentration was measured against Pseudomonas aeruginosa ATCC 27853; format: functional; method in brief: as §2
Serratia marcescens [9] = assay: microbe, parasite or virus in culture
Escherichia coli [10] = assay: Minimum inhibitory concentration was measured against Escherichia coli 73110901 producing AAC-(6')-I) modifying enzyme; format: functional; method in brief: as §2
Escherichia coli [11] = assay: Minimum inhibitory concentration was measured against Escherichia coli 72091801 producing AAC-(3)-I modifying enzyme; format: functional; method in brief: as §1
Salmonella typhimurium [12] = assay: (§3) Minimum inhibitory concentration was measured against Salmonella Typhimurium ATCC 14028; format: functional, Salmonella enterica subsp. enterica serovar Typhimurium; details: Salmonella enterica; method in brief: as §2
Staphylococcus aureus [13] = assay: Minimum inhibitory concentration was measured against Staphylococcus aureus 76080401 producing AAD-(4')) modifying enzyme; format: functional; method in brief: as §2
Serratia marcescens [14] = assay: Minimum inhibitory concentration was measured against Serratia marcescens 75012711 producing AAD-(2'')+AAC(6'') modifying enzyme; format: functional; method in brief: as §2
Serratia marcescens [15] = assay: Minimum inhibitory concentration was measured against Serratia marcescens S69.; format: functional; method in brief: as §2
[16] = tested on: Staphylococcus epidermidis; assay: Minimum inhibitory concentration was measured against Staphylococcus epidermidis ATCC 12228.; format: functional; method in brief: as §2
Providencia stuartii [17] = assay: Minimum inhibitory concentration was measured against Providencia stuartii 00000164 producing AAC-(2'') modifying enzyme; format: functional; method in brief: as §2
Serratia marcescens [18] = assay: Minimum inhibitory concentration was measured against Serratia marcescens S20.; format: functional; method in brief: as §2
Escherichia coli [19] = assay: Minimum inhibitory concentration was measured against Escherichia coli OLA 290R5 producing AAD-(2'')-modifying enzyme; format: functional; method in brief: as §1
Klebsiella pneumoniae [20] = assay: Minimum inhibitory concentration was measured against Klebsiella pneumoniae ATCC 13883; format: functional; method in brief: as §2
Klebsiella pneumoniae [21] = assay: Minimum inhibitory concentration was measured against Klebsiella pneumoniae 7608271 producing AAC-(3)-II modifying enzyme; format: functional; method in brief: as §2
Escherichia coli [22] = assay: Minimum inhibitory concentration was measured against Escherichia coli 001574-1 producing APH-(3'') modifying enzyme; format: functional; method in brief: as §1
Staphylococcus aureus [23] = assay: Minimum inhibitory concentration was measured against Staphylococcus aureus ATCC 25923; format: functional; method in brief: as §2
Bacillus subtilis = assay: Minimum inhibitory concentration was measured against Bacillus subtilis ATCC 6633.; format: functional; method in brief: as §2
Escherichia coli [24] = assay: Minimum inhibitory concentration was measured against Escherichia coli 0000JR66 producing AAD-(2'')-modifying enzyme; format: functional; method in brief: as §2
Escherichia coli [25] = assay: Minimum inhibitory concentration was measured against Escherichia coli 76070703 producing AAC-(3)-I modifying enzyme; format: functional; method in brief: as §1
Providencia stuartii [26] = assay: Minimum inhibitory concentration was measured against Providencia stuartii 75082808 producing AAC-(2'') modifying enzyme; format: functional; details: in the assay text read “AAC-(2')” for “AAC-(2'')”; method in brief: as §2
Salmonella typhimurium [27] = assay: as §3; format: functional, salmonella typhimurium a; details: Salmonella enterica; method in brief: as §2

MIC (Serratia marcescens [5])	MIC (Pseudomonas aeruginosa)	MIC [16]	MIC (Klebsiella pneumoniae [20])	MIC (Bacillus subtilis)	SMILES	MIC (Escherichia coli [1])	MIC (Escherichia coli [2])	MIC (Providencia stuartii [3])	MIC (Klebsiella pneumoniae [4])	MIC (Enterobacter cloacae)	MIC (Escherichia coli [6])	MIC (Serratia marcescens [9])	MIC (Escherichia coli [10])	MIC (Escherichia coli [11])	MIC (Salmonella typhimurium [12])	MIC (Serratia marcescens [14])	MIC (Serratia marcescens [15])	MIC (Providencia stuartii [17])	MIC (Serratia marcescens [18])	MIC (Staphylococcus aureus [23])	further results
2 µg/mL (≈ 3.76 µM)	> 128 µg/mL	0.5 µg/mL (≈ 0.94 µM)	0.5 µg/mL (≈ 0.94 µM)	1 µg/mL (≈ 1.88 µM)	NCC1OC(OC2C(N)CC(N)(CO)C(OC3OC(CCl)C(O)C(N)C3O)C2O)C(N)C(O)C1O (configuration not stated)	128 µg/mL (≈ 241 µM)	> 128 µg/mL	32 µg/mL (≈ 60.2 µM)	> 256 µg/mL	0.25 µg/mL (≈ 0.47 µM)	1 µg/mL (≈ 1.88 µM)	8 µg/mL (≈ 15 µM)	128 µg/mL (≈ 241 µM)	> 256 µg/mL	2 µg/mL (≈ 3.76 µM)	> 256 µg/mL	> 64 µg/mL	256 µg/mL (≈ 481 µM)	> 64 µg/mL	0.5 µg/mL (≈ 0.94 µM)	MIC (Klebsiella pneumoniae [7]): 1 µg/mL (≈ 1.88 µM); MIC (Klebsiella pneumoniae [8]): 16 µg/mL (≈ 30.1 µM); MIC (Staphylococcus aureus [13]): 256 µg/mL (≈ 481 µM); MIC (Escherichia coli [19]): 8 µg/mL (≈ 15 µM); MIC (Klebsiella pneumoniae [21]): > 256 µg/mL; MIC (Escherichia coli [22]): 2 µg/mL (≈ 3.76 µM); MIC (Escherichia coli [24]): > 256 µg/mL
–	–	–	–	–	NCC[C@H](O)C(=O)N[C@@H]1C[C@H](N)[C@@H](O[C@H]2O[C@H](CN)[C@@H](O)[C@H](O)[C@H]2O)[C@H](O)[C@H]1O[C@H]1O[C@H](CO)[C@@H](O)[C@H](N)[C@H]1O [AMIKACIN]	4 µg/mL (≈ 6.83 µM)	8 µg/mL (≈ 13.7 µM)	1 µg/mL (≈ 1.71 µM)	2 µg/mL (≈ 3.42 µM)	1 µg/mL (≈ 1.71 µM)	4 µg/mL (≈ 6.83 µM)	1 µg/mL (≈ 1.71 µM)	256 µg/mL (≈ 437 µM)	8 µg/mL (≈ 13.7 µM)	–	2 µg/mL (≈ 3.42 µM)	2 µg/mL (≈ 3.42 µM)	16 µg/mL (≈ 27.3 µM)	8 µg/mL (≈ 13.7 µM)	1 µg/mL (≈ 1.71 µM)	MIC (Escherichia coli [25]): 4 µg/mL (≈ 6.83 µM); MIC (Providencia stuartii [26]): 16 µg/mL (≈ 27.3 µM); MIC (Escherichia coli [19]): 2 µg/mL (≈ 3.42 µM); MIC (Escherichia coli [22]): 2 µg/mL (≈ 3.42 µM)
16 µg/mL (≈ 28.8 µM)	> 128 µg/mL	1 µg/mL (≈ 1.8 µM)	2 µg/mL (≈ 3.61 µM)	8 µg/mL (≈ 14.4 µM)	CC(=O)NCC1OC(OC2C(O)C(OC3OC(CN)C(O)C(O)C3N)C(N)CC2(N)CO)C(O)C(N)C1O (configuration not stated)	–	–	–	–	0.25 µg/mL (≈ 0.451 µM)	4 µg/mL (≈ 7.21 µM)	–	–	–	–	–	> 64 µg/mL	–	> 64 µg/mL	1 µg/mL (≈ 1.8 µM)	MIC (Salmonella typhimurium [27]): 8 µg/mL (≈ 14.4 µM)

SMILES	MIC (Serratia marcescens [5])	MIC (Pseudomonas aeruginosa)	MIC [16]	MIC (Klebsiella pneumoniae [20])	MIC (Bacillus subtilis)	MIC (Escherichia coli [1])	MIC (Escherichia coli [2])	MIC (Providencia stuartii [3])	MIC (Klebsiella pneumoniae [4])	MIC (Enterobacter cloacae)	MIC (Escherichia coli [6])	MIC (Serratia marcescens [9])	MIC (Escherichia coli [10])	MIC (Escherichia coli [11])	MIC (Salmonella typhimurium [12])	MIC (Serratia marcescens [14])	MIC (Serratia marcescens [15])	MIC (Providencia stuartii [17])	MIC (Serratia marcescens [18])	MIC (Staphylococcus aureus [23])	further results
NC[C@H]1O[C@H](O[C@H]2[C@H](O)[C@@H](O[C@H]3O[C@H](CO)[C@@H](O)[C@H](N)[C@H]3O)[C@H](N)C[C@@H]2N)[C@H](N)[C@@H](O)[C@@H]1O [BEKANAMYCIN]	1 µg/mL (≈ 2.07 µM)	> 128 µg/mL	0.25 µg/mL (≈ 0.517 µM)	0.25 µg/mL (≈ 0.517 µM)	0.5 µg/mL (≈ 1.03 µM)	–	–	–	–	0.25 µg/mL (≈ 0.517 µM)	1 µg/mL (≈ 2.07 µM)	–	–	–	1 µg/mL (≈ 2.07 µM)	–	> 64 µg/mL	–	> 64 µg/mL	0.5 µg/mL (≈ 1.03 µM)	–
